Experimental data taken from ChEMBL document CHEMBL1765051 (J Med Chem, 2011).
In brackets after ≈: the same amount, converted by molar mass. Values belong to the molecule of their own block, whether it stands above or below them.

Columns and labels:
[1] = system: Human immunodeficiency virus 1; experiment: Antiviral activity against HIV1 3B harboring reverse transcriptase E138K mutant infected in human CEM cells assessed as inhibition of syncytia formation; format: functional, organism-based; conditions: Human immunodeficiency virus 1, 3B, CCRF-CEM
[2] = system: Human immunodeficiency virus 1; experiment: Ratio of EC50 for HIV1 3B harboring reverse transcriptase Y188L mutant to EC50 for wild type HIV1 3B; format: functional
[3] = system: Human immunodeficiency virus 1; experiment: Antiviral activity against HIV1 3B harboring reverse transcriptase V179N mutant infected in human CEM cells assessed as inhibition of syncytia formation; format: functional, organism-based; conditions: Human immunodeficiency virus 1, 3B, CCRF-CEM
[4] = system: Human immunodeficiency virus 1; experiment: Antiviral activity against HIV1 3B harboring reverse transcriptase Y188H mutant infected in human CEM cells assessed as inhibition of syncytia formation; format: functional, organism-based; conditions: Human immunodeficiency virus 1, 3B, CCRF-CEM
[5] = system: Human immunodeficiency virus 1; experiment: Ratio of EC50 for HIV1 3B harboring reverse transcriptase V106A mutant to EC50 for wild type HIV1 3B; format: functional
[6] = system: Human immunodeficiency virus 1; experiment: Antiviral activity against HIV1 3B harboring reverse transcriptase Y181I mutant infected in human CEM cells assessed as inhibition of syncytia formation; format: functional, organism-based; conditions: Human immunodeficiency virus 1, 3B, CCRF-CEM
[7] = system: Human immunodeficiency virus 1; experiment: Antiviral activity against HIV1 3B harboring reverse transcriptase L100I mutant infected in human CEM cells assessed as inhibition of syncytia formation; format: functional, organism-based; conditions: Human immunodeficiency virus 1, 3B, CCRF-CEM
[8] = system: Human immunodeficiency virus 1; experiment: Antiviral activity against HIV1 3B harboring reverse transcriptase V106A mutant infected in human CEM cells assessed as inhibition of syncytia formation; format: functional, organism-based; conditions: Human immunodeficiency virus 1, 3B, CCRF-CEM
[9] = system: Human immunodeficiency virus 1; experiment: Ratio of EC50 for HIV1 3B harboring reverse transcriptase Y181I mutant to EC50 for wild type HIV1 3B; format: functional
[10] = molecular target: Human immunodeficiency virus type 1 reverse transcriptase (Human immunodeficiency virus 1, UniProt Q72547, K101E); experiment: Inhibition of HIV-1 reverse transcriptase K101E mutant-mediated polymerization reaction after 30 mins
In short: (§1)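 Recombinant mutant HIV-1 RT started reactions containing 50 mM Tris-HCl pH 7.8, 5 mM DTT, 300 mM glutathione, 0.5 mM EDTA, 150 mM KCl, 5 mM MgCl2, BSA, 0.06% Triton X-100, 2.8 μM [3H]dGTP, 0.1 mM poly(rC)/oligo(dG) and varying compound. Incubated 30 min at 37°C, stopped with yeast RNA/pyrophosphate/TCA, acid-insoluble radioactivity counted; IC50 = 50% polymerization inhibition; mean ± SD, ≥2 independent experiments.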

[11] = Inhibition of HIV-1 reverse transcriptase […] and E138K mutant-mediated polymerization reaction after 30 mins; design: species or system Human immunodeficiency virus 1; in short: as §1
[12] = system: Human immunodeficiency virus 1; experiment: Ratio of EC50 for HIV1 3B harboring reverse transcriptase L100I mutant to EC50 for wild type HIV1 3B; format: functional
[13] = system: Human immunodeficiency virus 1; experiment: Ratio of EC50 for HIV1 3B harboring reverse transcriptase K103N mutant to EC50 for wild type HIV1 3B; format: functional
[14] = system: Human immunodeficiency virus 1; experiment: Antiviral activity against HIV1 3B harboring reverse transcriptase K103N mutant infected in human CEM cells assessed as inhibition of syncytia formation; format: functional, organism-based; conditions: Human immunodeficiency virus 1, 3B, CCRF-CEM
[15] = system: Human immunodeficiency virus 1; experiment: Antiviral activity against HIV1 3B harboring reverse transcriptase N136A/Q/K mutant infected in human CEM cells assessed as inhibition of syncytia formation; format: functional, organism-based; conditions: Human immunodeficiency virus 1, 3B, CCRF-CEM
[16] = system: Human immunodeficiency virus 1; experiment: Antiviral activity against HIV1 3B harboring reverse transcriptase E138D mutant infected in human CEM cells assessed as inhibition of syncytia formation; format: functional, organism-based; conditions: Human immunodeficiency virus 1, 3B, CCRF-CEM
[17] = system: Human immunodeficiency virus 1; experiment: Ratio of EC50 for HIV1 3B harboring reverse transcriptase N136A/Q/K mutant to EC50 for wild type HIV1 3B; format: functional
[18] = system: Human immunodeficiency virus 1; experiment: Ratio of EC50 for HIV1 3B harboring reverse transcriptase Y181C mutant to EC50 for wild type HIV1 3B; format: functional
[19] = system: Human immunodeficiency virus 1; experiment: Antiviral activity against HIV1 3B harboring reverse transcriptase Y181C mutant infected in human CEM cells assessed as inhibition of syncytia formation; format: functional, organism-based; conditions: Human immunodeficiency virus 1, 3B, CCRF-CEM
[20] = system: Human immunodeficiency virus 1; experiment: Ratio of EC50 for HIV1 3B harboring reverse transcriptase G190E mutant to EC50 for wild type HIV1 3B; format: functional
[21] = system: Human immunodeficiency virus 2; experiment: Antiviral activity against wild type HIV2 infected in human CEM cells assessed as inhibition of syncytia formation; format: functional, organism-based; conditions: Human immunodeficiency virus 2, CCRF-CEM
[22] = molecular target: Human immunodeficiency virus type 1 reverse transcriptase (Human immunodeficiency virus 1, UniProt Q72547, E138K); experiment: Inhibition of HIV-1 reverse transcriptase E138K mutant-mediated polymerization reaction after 30 mins; in short: as §1
[23] = system: Human immunodeficiency virus 1; experiment: Ratio of EC50 for HIV1 3B harboring reverse transcriptase Y188H mutant to EC50 for wild type HIV1 3B; format: functional
[24] = system: Human immunodeficiency virus 1; experiment: Antiviral activity against wild type HIV1 3B infected in human CEM cells assessed as inhibition of syncytia formation; format: functional, organism-based; conditions: Human immunodeficiency virus 1, 3B, CCRF-CEM
[25] = system: Human immunodeficiency virus 1; experiment: Ratio of EC50 for HIV1 3B harboring reverse transcriptase E138K mutant to EC50 for wild type HIV1 3B; format: functional
[26] = system: Human immunodeficiency virus 1; experiment: Antiviral activity against HIV1 3B harboring reverse transcriptase G190E mutant infected in human CEM cells assessed as inhibition of syncytia formation; format: functional, organism-based; conditions: Human immunodeficiency virus 1, 3B, CCRF-CEM
[27] = system: Human immunodeficiency virus 1; experiment: Antiviral activity against HIV1 3B harboring reverse transcriptase Y188L mutant infected in human CEM cells assessed as inhibition of syncytia formation; format: functional, organism-based; conditions: Human immunodeficiency virus 1, 3B, CCRF-CEM
[28] = system: Human immunodeficiency virus 1; experiment: Antiviral activity against wild type HIV1 infected in human CEM cells assessed as inhibition of syncytia formation; format: functional, organism-based; conditions: Human immunodeficiency virus 1, CCRF-CEM
[29] = molecular target: Human immunodeficiency virus type 1 reverse transcriptase (Human immunodeficiency virus 1, UniProt Q72547); experiment: Inhibition of wild type HIV-1 reverse transcriptase-mediated polymerization reaction after 30 mins

SMILES: Cc1cn([C@@H]2O[C@H](CO[Si](C)(C)C(C)(C)C)[C@@]3(OS(=O)(=O)C=C3N)[C@H]2O[Si](C)(C)C(C)(C)C)c(=O)[nH]c1=O
EC50 [1]: > 3 µg/mL
Ratio EC50 [2]: 30
EC50 [3]: 0.22 µg/mL (≈ 0.373 µM)
EC50 [4]: > 3.3 µg/mL
Ratio EC50 [5]: 30
EC50 [6]: > 10 µg/mL
EC50 [7]: 0.07 µg/mL (≈ 0.119 µM)
EC50 [8]: 1.9 µg/mL (≈ 3.22 µM)
Ratio EC50 [9]: 30
IC50 [10]: ≥ 170 µM
IC50 [11]: > 100 µg/mL
Ratio EC50 [12]: 7
Ratio EC50 [13]: 7
EC50 [14]: 0.23 µg/mL (≈ 0.39 µM)
EC50 [15]: > 50 µg/mL
EC50 [16]: 0.01 µg/mL (≈ 0.017 µM)
Ratio EC50 [17]: 30
Ratio EC50 [18]: 30
EC50 [19]: 2 µg/mL (≈ 3.39 µM)
Ratio EC50 [20]: 30
EC50 [21]: > 20 µM
IC50 [22]: > 170 µM
Ratio EC50 [23]: 30
EC50 [24]: 0.03 µg/mL (≈ 0.0509 µM)
Ratio EC50 [25]: 30
EC50 [26]: > 10 µg/mL
EC50 [27]: > 10 µg/mL

SMILES: Cc1cn([C@@H]2O[C@H](CO[Si](C)(C)C(C)(C)C)[C@@]3(OS(=O)(=O)C=C3NC(=O)C(N)=O)[C@H]2O[Si](C)(C)C(C)(C)C)c(=O)n(C)c1=O
EC50 [21]: > 7 µM
EC50 [28]: 0.028 µM

SMILES: Nc1nc2c(ncn2[C@H]2CC[C@@H](COP(=O)(O)OP(=O)(O)OP(=O)(O)O)O2)c(=O)[nH]1 [DIDEOXY GUANOSINE TRIPHOSPHATE]
IC50 [10]: 0.244 µM
IC50 [11]: 0.14 µg/mL
IC50 [29]: 0.224 µM
IC50 [22]: 0.224 µM

SMILES: Cn1cnc2c(ncn2[C@@H]2O[C@H](CO[Si](C)(C)C(C)(C)C)[C@@]3(OS(=O)(=O)C=C3N)[C@H]2O[Si](C)(C)C(C)(C)C)c1=O
EC50 [21]: > 150 µM
EC50 [28]: 0.06 µM

SMILES: Cc1cn([C@@H]2O[C@H](CO[Si](C)(C)C(C)(C)C)[C@@]3(OS(=O)(=O)C=C3N)[C@H]2O[Si](C)(C)C(C)(C)C)c(=O)n(C)c1=O
EC50 [1]: > 3 µg/mL
Ratio EC50 [2]: 30
EC50 [3]: 0.22 µg/mL (≈ 0.364 µM)
EC50 [4]: > 3.3 µg/mL
Ratio EC50 [5]: 30
EC50 [6]: > 10 µg/mL
EC50 [7]: 0.07 µg/mL (≈ 0.116 µM)
EC50 [8]: 1.9 µg/mL (≈ 3.15 µM)
Ratio EC50 [9]: 30
IC50 [10]: > 166 µM
IC50 [11]: > 100 µg/mL
Ratio EC50 [12]: 7
IC50 [29]: 2.4 µM
Ratio EC50 [13]: 7
EC50 [14]: 0.23 µg/mL (≈ 0.381 µM)
EC50 [15]: > 50 µg/mL
EC50 [16]: 0.01 µg/mL (≈ 0.0166 µM)
Ratio EC50 [17]: 30
Ratio EC50 [18]: 30
EC50 [19]: 2 µg/mL (≈ 3.31 µM)
Ratio EC50 [20]: 30
EC50 [21]: > 250 µM
IC50 [22]: > 166 µM
Ratio EC50 [23]: 30
EC50 [24]: 0.03 µg/mL (≈ 0.0497 µM)
Ratio EC50 [25]: 30
EC50 [26]: > 10 µg/mL
EC50 [27]: > 10 µg/mL
EC50 [28]: 0.04 µM

SMILES: CC(C)(C)[Si](C)(C)OC[C@H]1O[C@@H](n2cnc3c(N)ncnc32)[C@H](O[Si](C)(C)C(C)(C)C)[C@]12OS(=O)(=O)C=C2N
EC50 [21]: > 10 µM
EC50 [28]: 0.05 µM

SMILES: Cc1cn([C@@H]2O[C@H](CO[Si](C)(C)C(C)(C)C)[C@@]3(OC(=O)N=C3N)[C@H]2O[Si](C)(C)C(C)(C)C)c(=O)n(C)c1=O
EC50 [21]: > 35 µM
EC50 [28]: 5.8 µM

SMILES: Cc1cn([C@@H]2O[C@H](CO[Si](C)(C)C(C)(C)C)[C@@]3(NS(=O)(=O)N=C3N)[C@H]2O[Si](C)(C)C(C)(C)C)c(=O)n(C)c1=O
EC50 [21]: > 7 µM
EC50 [28]: 5.3 µM

Now from value to molecule:

EC50 [21]: > 7 µM
EC50 [28]: 0.08 µM
SMILES: CNC(=O)c1cnnn1[C@@H]1O[C@H](CO[Si](C)(C)C(C)(C)C)[C@@]2(OS(=O)(=O)C=C2N)[C@H]1O[Si](C)(C)C(C)(C)C

EC50 [21]: > 10 µM
EC50 [28]: 0.1 µM
SMILES: CC1=CN([C@@H]2O[C@H](CO[Si](C)(C)C(C)(C)C)[C@@]3(OS(=O)(=O)C=C3N)[C@H]2O[Si](C)(C)C(C)(C)C)C(=O)NC1

EC50 [21]: > 2 µM
EC50 [28]: 0.17 µM
SMILES: Cc1cn([C@@H]2O[C@H](CO[Si](C)(C)C(C)(C)C)[C@@]3(OS(=O)(=O)C=C3N)[C@H]2O[Si](C)(C)C(C)(C)C)c(=O)[nH]c1=S

EC50 [21]: > 10 µM
SMILES: CNC(=O)CCCCn1c(=O)c(C)cn([C@@H]2O[C@H](CO[Si](C)(C)C(C)(C)C)[C@@]3(OS(=O)(=O)C=C3N)[C@H]2O[Si](C)(C)C(C)(C)C)c1=O

IC50 [29]: 3.3 µM
EC50 [21]: > 2 µM
EC50 [28]: 0.15 µM
SMILES: Cc1cn([C@@H]2O[C@H](CO[Si](C)(C)C(C)(C)C)[C@]3(C=CS(=O)(=O)O3)[C@H]2O[Si](C)(C)C(C)(C)C)c(=O)n(C)c1=O
